Test results taken from ChEMBL document CHEMBL3853295, “Design and synthesis of novel pyrazolo[1,5-a]pyrimidine derivatives bearing nitrogen mustard moiety and evaluation of their antitumor activity in vitro and in vivo” (Eur J Med Chem, 2016).

Assays:
[1] = Cytotoxicity against human DU145 cells after 72 hrs by MTT assay; type: functional, cell-based; conditions: DU-145, 72 h
How it was run: (§1)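 Cells cultured in DMEM or RPMI 1640 with 10% FBS. Seeded at about 2 × 10^3 per well and grown 24 h at 37 °C, 5% CO2. Compounds added at final 0.1–1000 uM for 72 h, 5 wells per concentration. MTT added for 4 h at 37 °C, then lysis overnight. Absorbance read at 570 nm against a 650 nm reference; IC50 calculated.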

[2] = Cytotoxicity against human MCF7 cells after 72 hrs by MTT assay; type: functional, cell-based; conditions: MCF7, 72 h; how it was run: as §1
[3] = Cytotoxicity against human HepG2 cells after 72 hrs by MTT assay; type: functional, cell-based; conditions: HepG2, 72 h; how it was run: as §1
[4] = Cytotoxicity against human A549 cells after 72 hrs by MTT assay; type: functional, cell-based; conditions: A549, 72 h; how it was run: as §1
[5] = Cytotoxicity against human SH-SY5Y cells after 72 hrs by MTT assay; type: functional, cell-based; how it was run: as §1
[6] = Cytotoxicity against human GES-1 cells assessed as reduction in cell viability after 72 hrs by MTT assay; type: toxicity, cell-based, GES1; how it was run: as §1

`N#Cc1cnn2c(Nc3ccc(Br)cc3)cc(CN(CCCl)CCCl)nc12` showed an IC50 [1] of 33.1 µM, an IC50 [2] of 28.3 µM and an IC50 [3] of 37.2 µM. It also gave an IC50 [4] of 61.4 µM and an IC50 [5] of 49.1 µM.

With `Cc1cccc(Nc2cc(CN(CCCl)CCCl)nc3c(C#N)cnn23)c1` the IC50 [1] was 35 µM, the IC50 [2] was 25.8 µM and the IC50 [3] was 62.1 µM. It also gave an IC50 [4] greater than 100 µM and an IC50 [5] of 79.9 µM.

`CN1CCN(Cc2cc(Nc3cccc(N(CCCl)CCCl)c3)n3ncc(C#N)c3n2)CC1` gave an IC50 [1] of 50.5 µM, an IC50 [2] of 41.1 µM and an IC50 [3] of 17.6 µM. For the same compound, the IC50 [4] was 19.5 µM and the IC50 [5] was 15.3 µM.

With `N#Cc1cnn2c(Nc3cc(F)cc(F)c3)cc(CN(CCCl)CCCl)nc12` the IC50 [1] was greater than 100 µM, the IC50 [2] was 84.4 µM and the IC50 [3] was greater than 100 µM. For the same compound, the IC50 [4] was greater than 100 µM and the IC50 [5] was greater than 100 µM.

Work on `N#Cc1cnn2c(Nc3cccc(N(CCCl)CCCl)c3)cc(CN3CCC(N4CCCCC4)CC3)nc12` yielded an IC50 [1] of 22.4 µM, an IC50 [2] of 25.1 µM and an IC50 [3] of 9.07 µM. The IC50 [4] was 13.2 µM and the IC50 [5] was 9.36 µM.

In the case of `N#Cc1cnn2c(Nc3cccc(F)c3)cc(CN(CCCl)CCCl)nc12`, the IC50 [1] is reported as greater than 100 µM, the IC50 [2] is reported as greater than 100 µM and the IC50 [3] is reported as 67.2 µM. The IC50 [4] was greater than 100 µM and the IC50 [5] was greater than 100 µM.

Work on `N#Cc1cnn2c(Nc3ccc(N(CCCl)CCCl)cc3)cc(CN3CCC(O)CC3)nc12` yielded an IC50 [1] of 20.9 µM, an IC50 [2] of 20.4 µM and an IC50 [3] of 9.11 µM. For the same compound, the IC50 [4] was 20.6 µM and the IC50 [5] was 13.7 µM.

Work on `N#Cc1cnn2c(Nc3ccc(F)c(Cl)c3)cc(CN(CCCl)CCCl)nc12` yielded an IC50 [1] of 27.4 µM, an IC50 [2] of 76.8 µM and an IC50 [3] of 89.4 µM. It also gave an IC50 [4] greater than 100 µM and an IC50 [5] greater than 100 µM.

With `N#Cc1cnn2c(Nc3ccc(N(CCCl)CCCl)cc3)cc(CN3CCC(CO)CC3)nc12` the IC50 [1] was 26.8 µM, the IC50 [2] was 16.2 µM and the IC50 [3] was 8.54 µM. For the same compound, the IC50 [4] was 12.8 µM and the IC50 [5] was 11.5 µM.

For `CCN1CCN(Cc2cc(Nc3ccc(N(CCCl)CCCl)cc3)n3ncc(C#N)c3n2)CC1`, the IC50 [1] was 21.7 µM, the IC50 [2] was 13.8 µM and the IC50 [3] was 10.7 µM. It also gave an IC50 [4] of 14.8 µM, an IC50 [5] of 8.4 µM and an IC50 at 72 h [6] of 13.5 µM.

With `CCOC(=O)C1CCN(Cc2cc(Nc3cccc(N(CCCl)CCCl)c3)n3ncc(C#N)c3n2)CC1` the IC50 [1] was greater than 100 µM, the IC50 [2] was greater than 100 µM and the IC50 [3] was 88.1 µM. The IC50 [4] was greater than 100 µM and the IC50 [5] was greater than 100 µM.

`CN(C)C1CCN(Cc2cc(Nc3cccc(N(CCCl)CCCl)c3)n3ncc(C#N)c3n2)CC1` showed an IC50 [1] of 27 µM, an IC50 [2] of 25.2 µM and an IC50 [3] of 9.22 µM. For the same compound, the IC50 [4] was 12.7 µM and the IC50 [5] was 15.3 µM.

`N#Cc1cnn2c(Nc3cccc(Br)c3)cc(CN(CCCl)CCCl)nc12` gave an IC50 [1] greater than 100 µM, an IC50 [2] of 41 µM and an IC50 [3] of 49.7 µM. It also gave an IC50 [4] greater than 100 µM and an IC50 [5] greater than 100 µM.

In the case of `N#Cc1cnn2c(Nc3ccc(N(CCCl)CCCl)cc3)cc(CN3CCC(c4ccccc4)CC3)nc12`, the IC50 [1] is reported as greater than 100 µM, the IC50 [2] is reported as greater than 100 µM and the IC50 [3] is reported as greater than 100 µM. The IC50 [4] was greater than 100 µM and the IC50 [5] was greater than 100 µM.

With `N#Cc1cnn2c(Nc3cccc(N(CCCl)CCCl)c3)cc(CN3CCC(O)CC3)nc12` the IC50 [1] was greater than 100 µM, the IC50 [2] was 70.4 µM and the IC50 [3] was 29.7 µM. The IC50 [4] was 35.8 µM and the IC50 [5] was 36.7 µM.

Work on `N#Cc1cnn2c(Nc3ccc(Cl)cc3)cc(CN(CCCl)CCCl)nc12` yielded an IC50 [1] of 42.9 µM, an IC50 [2] of 33 µM and an IC50 [3] of 39.3 µM. For the same compound, the IC50 [4] was 79.5 µM and the IC50 [5] was 50.6 µM.

`CN(C)C1CCN(Cc2cc(Nc3ccc(N(CCCl)CCCl)cc3)n3ncc(C#N)c3n2)CC1` showed an IC50 [1] of 7.67 µM, an IC50 [2] of 12.4 µM and an IC50 [3] of 4.01 µM. The IC50 [4] was 5.12 µM, the IC50 [5] was 7.86 µM and the IC50 at 72 h [6] was 11.1 µM.

`CCOC(=O)c1ccc(Nc2cc(CN(CCCl)CCCl)nc3c(C#N)cnn23)cc1` gave an IC50 [1] of 37.3 µM, an IC50 [2] of 26.4 µM and an IC50 [3] of 52.1 µM. For the same compound, the IC50 [4] was 85.4 µM and the IC50 [5] was 64.4 µM.

Compound `N[C@@H](Cc1ccc(N(CCCl)CCCl)cc1)C(=O)O` [MELPHALAN] has an IC50 [1] greater than 100 µM, an IC50 [2] of 40.6 µM and an IC50 [3] of 18.3 µM. For the same compound, the IC50 [4] was 43.8 µM and the IC50 [5] was greater than 100 µM.

Work on `Cc1ccccc1Nc1cc(CN(CCCl)CCCl)nc2c(C#N)cnn12` yielded an IC50 [1] greater than 100 µM, an IC50 [2] of 99.2 µM and an IC50 [3] greater than 100 µM. It also gave an IC50 [4] greater than 100 µM and an IC50 [5] greater than 100 µM.

Compound `N#Cc1cnn2c(Nc3cccc(N(CCCl)CCCl)c3)cc(CN3CCC(c4ccccc4)CC3)nc12` has an IC50 [1] greater than 100 µM, an IC50 [2] greater than 100 µM and an IC50 [3] greater than 100 µM. For the same compound, the IC50 [4] was greater than 100 µM and the IC50 [5] was greater than 100 µM.

Compound `N#Cc1cnn2c(Nc3cccc(Cl)c3)cc(CN(CCCl)CCCl)nc12` has an IC50 [1] of 43.5 µM, an IC50 [2] of 23 µM and an IC50 [3] of 56.6 µM. It also gave an IC50 [4] greater than 100 µM and an IC50 [5] greater than 100 µM.
